The values that follow come from ChEMBL document CHEMBL3244071, “3-Phenyl-5-[2,2,2-trifluoro-1-hydroxy-1-(trifluoromethyl)ethyl]indole-2-carbonitrile, a potent inhibitor of prostaglandin synthetase and of platelet aggregation” (J Med Chem, 1979).

Series [1] deals with prostaglandin G/H synthase 1 (Bos taurus) (UniProt O62664). The series is described as follows: Inhibition of prostaglandin synthetase (bovine) using arachidonic acid as substrate preincubated for 10 mins followed by substrate addition.
The target is the same in series [2]. The series is described as follows: Ratio of indomethacin IC50 to compound IC50 for prostaglandin synthetase (bovine).
The subject of series [3] is Rattus norvegicus. The series is described as follows: Inhibition of PGF2-alpha formation in po dosed rat serum after 1 hr by radioimmunoassay. The series is classed as functional. The essentials:
(§1)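 Male rats, about 200 g, five per group, dosed at various levels ip or orally by intubation. Killed 1 h later and serum prepared. Serum extracted with ethyl acetate, extract evaporated under nitrogen, then assayed by radioimmunoassay using rabbit antibodies raised to PGF2α.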

Series [4] has as its system Platelet. The series is described as follows: Inhibition of ADP-induced platelet aggregation in human platelet-rich plasma after 5 mins. The format is functional. The essentials: (§2)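 Human PRP from centrifugation (180g, 15 min, room temperature); PPP from spinning PRP at 1000g for 2 min. 1 mL PRP stirred at 1000 rpm at 37 °C in a densitometer. Compounds added in physiological saline at various concentrations and incubated 5 min. Aggregation then triggered with ADP, epinephrine hydrochloride or human mammary-gland collagen. IC50 extrapolated from % inhibition vs log concentration.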

The subject of series [5] is Platelet. The series is described as follows: Inhibition of collagen-induced platelet aggregation in human platelet-rich plasma after 5 mins. The series is classed as functional. The procedure, abridged:
as §2

Series [6] is filed under the species Rattus norvegicus. The series is described as follows: Toxicity in rat assessed as systemic antiinflammatory activity. The conditions noted are these: in vivo. The series is classed as organism-based.
Series [7] can be described thus: Toxicity in po dosed mouse. Particulars: in vivo. The series is classed as organism-based. The essentials:
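Acute oral (single-dose) administration to mice; the endpoint was the LD50 in mg/kg.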

The nature of series [8]: Toxicity in po dosed mouse treated for 14 days. The format is organism-based. Particulars: in vivo.
The species entered for series [9] is Rattus norvegicus. The series is described as follows: Toxicity in rat assessed as systemic analgesic activity. The format is organism-based. Particulars: in vivo.
Series [10] concerns Rattus norvegicus. The series is described as follows: Toxicity in po dosed rat assessed as gastric ulcer incidence after 4 hrs. The series is classed as organism-based, Stomach. The conditions noted are these: in vivo. The essentials:
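Male rats fasted 18 h with water ad libitum. Dosed orally 4 h before autopsy. Stomachs opened along the lesser curvature, everted, rinsed in saline and examined for focal petechiae.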

In series [11] the test system is Rattus norvegicus. The series is described as follows: Inhibition of PGF2-alpha formation in ip dosed rat serum after 1 hr by radioimmunoassay. The format is functional. The procedure, abridged:
as §1

The test system of series [12] is Mus musculus. Kind of series: Inhibition of arachidonic acid-induced diarrhea in po dosed mouse treated for 1 hr prior to arachidonic acid-challenge measured after 30 mins. The format is functional. The essentials: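 Male mice, 18-20 g, given compound orally 1 h before arachidonic acid 4 mg/kg ip. Diarrhea scored 0-4 on paper towels by pellet softness and wet ring.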

Series [13] relates to Platelet. The series is described as follows: Inhibition of epinephrine hydrochloride-induced platelet aggregation in human platelet-rich plasma after 5 mins. The format is functional. The essentials:
as §2

[14] abbreviates: Homo sapiens, Platelet, Plasma, 5 min, read-out: IC50.

In general, IC50 refers to the midpoint of a concentration-inhibition curve. Take `NC(=O)c1[nH]c2ccc(C(O)(C(F)(F)F)C(F)(F)F)cc2c1-c1ccccc1`: the IC50 in series [1] was 7 µM.

As a reminder, the ED50 is the midpoint of the dose-response relation. The term LD50 denotes the dose expected to kill half of the subjects tested. For the compound `N#Cc1[nH]c2ccc(C(O)(C(F)(F)F)C(F)(F)F)cc2c1-c1ccccc1`, in [2], the Ratio IC50 came out at 2. For the same compound, the ED50 is 28 mg/kg in [3], over 250 mg/kg in series [10], 15 mg/kg in series [11] and 5 mg/kg in [12]. Also, the IC50 came out at 7.3 µM in [4], 4.2 µM in series [5], 0.5 µM in series [1] and 34 µM in series [13] (setting [14]). The Activity result in series [6] and in [9] was “Non-toxic” throughout. The compound further had an LD50 in series [7] of over 1000 mg/kg. The compound also had an LD50 at 336 h in series [8] of over 1000 mg/kg.

With `CC(=O)Oc1ccccc1C(=O)O` [ASPIRIN], the ED50 in [3] amounted to 6.7 mg/kg; in series [10], 49 mg/kg; in series [11] it was 10 mg/kg; in series [12] it was 1.3 mg/kg. Besides, the IC50 in series [4] was determined as 25 µM; in series [5] it was 31 µM; in series [13] (platelet), 18 µM.

Regarding `COc1ccc2c(c1)c(CC(=O)O)c(C)n2C(=O)c1ccc(Cl)cc1` [INDOMETHACIN], the ED50 in series [3] is under 1 mg/kg; in series [10] it was 3 mg/kg; in series [11], under 1 mg/kg; in [12], 0.8 mg/kg. Also, the results for the IC50 in series [4], in series [5] and in series [13] (setting [14]) were 0.1 µM, 2.8 µM and 3.2 µM, respectively.
